We go through 25 molecules from ChEMBL document CHEMBL5625181, “Exploring the 1,3-benzoxazine chemotype for cannabinoid receptor 2 as a promising anti-cancer therapeutic” (Eur J Med Chem, 2023).

The target in experiment [1] is T1, Cannabinoid receptor 2 (Homo sapiens, UniProt P34972). The experiment in a line: Displacement of [3H]CP55,940 from human CB2 receptor expressed in CHO cells membrane assessed as residual activity at 0.1 uM by scintillation counting analysis relative to control. The class given is cell membranes. A digest of the protocol:
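Membranes (2.5 µg) from CHO cells stably expressing human CB2, in 50 mM Tris-HCl, 5 mM MgCl2, 1 mM CaCl2, 2 mg/mL BSA, pH 7.4. Incubated 30 min at 37 °C with 0.8 nM [3H]CP55,940 and 0.1 µM compound (final). Nonspecific binding with 1 µM unlabelled CP55,940. Filtered on PEI-soaked GF/B filters, scintillation counted. Quintuplicate, ≥3 experiments.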

The target in another experiment is Cannabinoid receptor 1 (Homo sapiens, UniProt P21554). The experiment is described as follows: Agonist activity at human recombinant Cannabinoid receptor 1 by GTPgammaS binding assay. Particulars: read-out: pEC50 (converted). The format is functional. The essentials:
(§1)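 [35S]GTPγS filtration assay. Membranes (5 µg CB2 or 10 µg/well CB1), permeabilized with equal mass of saponin, preincubated 20 min at room temperature with compound (0-100 μM) in 20 mM HEPES, 100 mM NaCl, 10 mM MgCl2, 10 µM GDP, pH 7.4. Then 0.3 nM [35S]GTPγS for 30 min at 37 °C. Quintuplicate, ≥3 experiments. pEC50 from non-linear fit.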

The target in experiment [2] is T1, Cannabinoid receptor 2. The experiment in a line: Agonist activity at human recombinant Cannabinoid receptor 2 by GTPgammaS binding assay. The format is functional. The following applies: for EC50: read-out: pEC50 (converted). The essentials:
as §1

Experiment [3] concerns BT-549. The experiment is described as follows: Inhibition of colony formation in human BT-549 cells assessed as decrease in number of colonies at 0.1 uM incubated for 14 days by inverted phase contrast microscope relative to control. Particulars: time 14.0 day. The class given is functional, cell-based. The essentials:
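BT549 seeded at 1 x 10^3 cells/well and grown at 37 °C for at least 14 days with vehicle or compound. Colonies fixed and stained with 6% glutaraldehyde/0.5% crystal violet for 30 min, then counted by inverted phase-contrast microscopy (10x). Expressed as % of vehicle. Three independent experiments, each at least in triplicate.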

For experiment [4], the target named is T1, Cannabinoid receptor 2. The experiment in a line: Agonist activity at human recombinant Cannabinoid receptor 2 assessed as stimulation of GTPgammaS binding at 1 uM by GTPgammaS binding assay relative to control. The class given is functional. A digest of the protocol:
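CB2 membranes (ChemiSCREEN) at 5 µg, permeabilised with an equal mass of saponin. Pre-incubated with ligand for 20 min at RT in 20 mM HEPES, 100 mM NaCl, 10 mM MgCl2, pH 7.4, with 10 µM GDP. Then 0.3 nM [35S]GTPγS for 30 min at 37 °C. Stopped with ice-cold phosphate buffer, filtered on PEI-soaked GF/B, scintillation counted. Quintuplicates, ≥3 experiments.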

The test system of experiment [5] is BT-549. The experiment in a line: Antiproliferative activity against human BT-549 cells transfected with CNR2 siRNA assessed as inhibition of cell proliferation at 0.1 uM incubated after 24 hrs by MTT assay. The class given is functional, cell-based. The essentials: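 BT549 transfected with 50 nM CNR2 siRNA or scramble oligo (Lipofectamine RNAiMAX). After 24 h, treated for a further 24 h. Viability by MTT: 1 mg/mL final for 3 h at 37 °C, formazan dissolved in DMSO, absorbance read at 590 nm.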

The subject of experiment [6] is BT-549. The experiment in a line: Antiproliferative activity against human BT-549 cells assessed as decrease in cell proliferation at 0.1 uM by MTT assay. The class given is functional, cell-based. A digest of the protocol:
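BT549 in RPMI-1640 with 10% FBS and insulin, seeded at 1.5 x 10^4/well overnight. Sub-confluent cells treated at 37 °C. MTT added at 1 mg/mL final for 3 h at 37 °C in the dark, formazan dissolved in DMSO, absorbance read at 590 nm. Expressed as % of vehicle.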

Active and inactive are the calls of the source. The calls are words filed in the database; no cut-off is given here.

Cannabinoid receptor 1, sequence (P21554 whole entry): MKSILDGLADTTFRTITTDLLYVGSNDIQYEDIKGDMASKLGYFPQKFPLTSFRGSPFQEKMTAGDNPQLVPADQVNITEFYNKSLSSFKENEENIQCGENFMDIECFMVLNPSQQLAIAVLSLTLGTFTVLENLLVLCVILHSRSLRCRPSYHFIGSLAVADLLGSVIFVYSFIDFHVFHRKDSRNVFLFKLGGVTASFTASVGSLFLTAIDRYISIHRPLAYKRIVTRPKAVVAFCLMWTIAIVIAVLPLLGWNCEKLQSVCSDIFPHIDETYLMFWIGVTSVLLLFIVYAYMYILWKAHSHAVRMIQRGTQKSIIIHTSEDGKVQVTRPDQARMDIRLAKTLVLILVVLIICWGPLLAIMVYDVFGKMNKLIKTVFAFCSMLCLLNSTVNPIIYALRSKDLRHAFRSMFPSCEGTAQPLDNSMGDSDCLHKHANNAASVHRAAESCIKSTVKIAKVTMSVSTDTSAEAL
T1 sequence (P34972 whole entry): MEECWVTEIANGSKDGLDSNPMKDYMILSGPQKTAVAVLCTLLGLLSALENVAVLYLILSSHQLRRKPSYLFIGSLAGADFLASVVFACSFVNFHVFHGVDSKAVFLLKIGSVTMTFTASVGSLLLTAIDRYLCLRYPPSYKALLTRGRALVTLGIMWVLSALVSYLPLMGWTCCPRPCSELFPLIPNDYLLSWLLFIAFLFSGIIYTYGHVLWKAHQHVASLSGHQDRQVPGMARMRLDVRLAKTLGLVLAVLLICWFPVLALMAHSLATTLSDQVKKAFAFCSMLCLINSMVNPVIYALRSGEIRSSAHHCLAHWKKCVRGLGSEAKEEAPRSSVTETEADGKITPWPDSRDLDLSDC

Regarding `CN1C(=O)c2ccc(OS(=O)(=O)c3ccc(Oc4ccccc4)cc3)cc2OC1(C)C`, the Activity on Cannabinoid receptor 2 [1] was less than 80%.
In the case of `O=C1c2ccc(OS(=O)(=O)Cc3ccccc3)cc2OC2(CCCCC2)N1Cc1ccccc1`, the EC50 on Cannabinoid receptor 1 is more than 10 µM; on Cannabinoid receptor 2 [2], 0.759 µM. Further, the Activity on Cannabinoid receptor 2 [1] was less than 80%.
Turning to `N#Cc1cccc(S(=O)(=O)Oc2ccc3c(c2)OC2(CCCCC2)N(Cc2ccccc2)C3=O)c1`, the EC50 at Cannabinoid receptor 1 was more than 10 µM; at Cannabinoid receptor 2 [2], 0.355 µM. For the same molecule, the Activity at Cannabinoid receptor 2 [1] was less than 80%.
Take `O=C1c2ccc(OS(=O)(=O)c3ccc(-c4ccc(Cl)cc4)cc3)cc2OC2(CCCCC2)N1Cc1ccccc1`: the Activity on Cannabinoid receptor 2 [1] was less than 80%.
As to `COc1cccc(S(=O)(=O)Oc2ccc3c(c2)OC2(CCCCC2)N(Cc2ccc(C(C)C)cc2)C3=O)c1`, the Activity at Cannabinoid receptor 2 [1] was less than 80%.
Regarding `COc1cccc(S(=O)(=O)Oc2ccc3c(c2)OC2(CCCCC2)N(Cc2ccccc2)C3=O)c1`, the EC50 on Cannabinoid receptor 1 is more than 10 µM; on Cannabinoid receptor 2 [2] it was 0.417 µM. The Activity at Cannabinoid receptor 2 [1] was less than 80%.
Regarding `O=C1c2ccc(OS(=O)(=O)c3ccc4c(c3)OCCO4)cc2OC2(CCOCC2)N1Cc1ccccc1`, the Activity on Cannabinoid receptor 2 [1] was less than 80%.
Consider `N#Cc1ccc(S(=O)(=O)Oc2ccc3c(c2)OC2(CCCCC2)N(Cc2ccccc2)C3=O)cc1`, for which the EC50 at Cannabinoid receptor 1 was more than 10 µM; on Cannabinoid receptor 2 [2], 0.288 µM. Also, the Activity on Cannabinoid receptor 2 [1] is less than 80%.
With `CN1C(=O)c2ccc(OS(=O)(=O)c3cccc4ccccc34)cc2OC1(C)C`, the values for the EC50 at Cannabinoid receptor 1 and at Cannabinoid receptor 2 [2] were 7.24 µM and 2.95 µM, respectively. For the same molecule, the Activity at Cannabinoid receptor 2 [1] is less than 80%.
For `Cn1ccc(S(=O)(=O)Oc2ccc3c(c2)OC2(CCCCC2)N(Cc2ccc(C#N)cc2)C3=O)n1` the same measures were more than 10 µM, 0.372 µM and less than 80%.
Consider `O=C1NC2(CCCCC2)Oc2cc(OS(=O)(=O)c3ccccc3[N+](=O)[O-])ccc21`, for which the EC50 at Cannabinoid receptor 1 was more than 10 µM; on Cannabinoid receptor 2 [2] it was 2.14 µM. Besides, at Cannabinoid receptor 2 [1], the Activity was less than 80%.
Turning to `CC(C)(C)C(=O)COc1ccc2c(c1)OC(C)(C)N(Cc1ccccc1)C2=O`, the pEC50 result at Cannabinoid receptor 2 [2] is “inactive”. The Activity on Cannabinoid receptor 2 [1] was less than 80%.
On to `COc1ccc(S(=O)(=O)Oc2ccc3c(c2)OC2(CCCCC2)N(Cc2ccccc2)C3=O)cc1`, for which the EC50 is more than 10 µM on Cannabinoid receptor 1 and 1.48 µM on Cannabinoid receptor 2 [2]. Also, the Activity on Cannabinoid receptor 2 [1] is less than 80%.
For the molecule `Cc1ccc(S(=O)(=O)Oc2ccc3c(c2)OC(C)(C)N(Cc2ccc(F)cc2)C3=O)cc1`, the results for the EC50 on Cannabinoid receptor 1 and at Cannabinoid receptor 2 [2] were more than 10 µM and 0.195 µM, respectively. For the same molecule, on Cannabinoid receptor 2 [1], the Activity was less than 80%.
As for `CCCn1c(C)c(C(=O)c2cccc3ccccc23)c2ccccc21`, the inhibition result in the experiment on BT-549 [3] is “Active”. The Activity on Cannabinoid receptor 2 [4] came out at 233%. Also, the result with BT-549 [5] was inactive. Further, the result with BT-549 [6] was Active.
For `COc1cccc(S(=O)(=O)Oc2ccc3c(c2)OC2(CCCCC2)N(CCCCC#N)C3=O)c1`, the EC50 is more than 10 µM at Cannabinoid receptor 1 and 0.776 µM on Cannabinoid receptor 2 [2]. In addition, the Activity on Cannabinoid receptor 2 [1] was less than 80%.
For the molecule `COc1cccc(COc2ccc3c(c2)OC(C)(C)N(Cc2ccc(F)cc2)C3=O)c1`, at Cannabinoid receptor 2 [2], the pEC50 entry is “inactive”. Besides, on Cannabinoid receptor 2 [1], the Activity was less than 80%.
With `COc1cccc(COc2ccc3c(c2)OC(C)(C)N(Cc2ccc(C(C)C)cc2)C3=O)c1`, the pEC50 entry on Cannabinoid receptor 2 [2] was “inactive”. At Cannabinoid receptor 2 [1], the Activity was less than 80%.
Regarding `O=C1c2ccc(OS(=O)(=O)c3ccc([N+](=O)[O-])cc3)cc2OC2(CCOCC2)N1Cc1ccccc1`, the Activity at Cannabinoid receptor 2 [1] is less than 80%.
Consider `N#Cc1ccc(CN2C(=O)c3ccc(OCc4ccc(OC(F)(F)F)cc4)cc3OC23CCCCC3)cc1`, for which the pEC50 result at Cannabinoid receptor 2 [2] was “inactive”. The Activity on Cannabinoid receptor 2 [1] was less than 80%.
Turning to `CC1(C)Oc2cc(OCc3ccc(OC(F)(F)F)cc3)ccc2C(=O)N1Cc1ccc(F)cc1`, the pEC50 result on Cannabinoid receptor 2 [2] was “inactive”. Besides, on Cannabinoid receptor 2 [1], the Activity is less than 80%.
`CN(C)C(=O)CN1C(=O)c2ccc(OS(=O)(=O)c3ccc(Br)cc3)cc2OC1(C)C`: the Activity on Cannabinoid receptor 2 [1] was less than 80%.
As for `O=C1c2ccc(OS(=O)(=O)c3cccc([N+](=O)[O-])c3)cc2OC2(CCOCC2)N1Cc1ccccc1`, the EC50 was more than 10 µM on Cannabinoid receptor 1 and 0.204 µM at Cannabinoid receptor 2 [2]. In addition, on Cannabinoid receptor 2 [1], the Activity is less than 80%.
Regarding `CC1(C)NC(=O)c2ccc(OS(=O)(=O)c3cccc4ccccc34)cc2O1`, at Cannabinoid receptor 2 [1], the Activity is less than 80%.
For `Cn1cnc(S(=O)(=O)Oc2ccc3c(c2)OC2(CCCCC2)N(Cc2ccccc2)C3=O)c1`, the EC50 at Cannabinoid receptor 1 is more than 10 µM; on Cannabinoid receptor 2 [2], 1 µM. Moreover, at Cannabinoid receptor 2 [1], the Activity was less than 80%.
